Measurements from ChEMBL document CHEMBL1143019, “Hybrid molecules of estrone: new compounds with potential antibacterial, antifungal, and antiproliferative activities” (2007).
In brackets after ≈: the same amount, converted by molar mass.

Tests used:
[1] = system: Mycobacterium tuberculosis; experiment: Antimicrobial activity against Mycobacterium tuberculosis My 331/88 after 14 days; format: functional; details: 336 h
[2] = system: Mycobacterium tuberculosis; experiment: Antimicrobial activity against Mycobacterium tuberculosis My 331/88 after 21 days; format: functional; details: 504 h
[3] = system: Mycobacterium avium; experiment: Antimicrobial activity against Mycobacterium avium My 330/88 after 14 days; format: functional; details: 336 h
[4] = system: Mycobacterium avium; experiment: Antimicrobial activity against Mycobacterium avium My 330/88 after 21 days; format: functional; details: 504 h
[5] = system: Mycobacterium kansasii; experiment: Antimicrobial activity against Mycobacterium kansasii My 235/80 after 7 days; format: functional; details: 168 h
Outline: (§1)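 Run in Šula semisynthetic liquid medium containing bovine serum. Compounds added as DMSO solutions at final concentrations of […]. Each strain was also inoculated onto Löwenstein–Jensen medium to control inoculum sterility and growth.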

[6] = system: Mycobacterium kansasii; experiment: Antimicrobial activity against Mycobacterium kansasii My 235/80 after 14 days; format: functional; details: 336 h; outline: as §1
[7] = system: Mycobacterium kansasii; experiment: Antimicrobial activity against Mycobacterium kansasii My 235/80 after 21 days; format: functional; details: 504 h; outline: as §1
[8] = system: Mycobacterium kansasii; experiment: Antimicrobial activity against Mycobacterium kansasii My 6509/96 after 7 days; format: functional; details: 168 h; outline: as §1
[9] = system: Mycobacterium kansasii; experiment: Antimicrobial activity against Mycobacterium kansasii My 6509/96 after 14 days; format: functional; details: 336 h; outline: as §1
[10] = system: Mycobacterium kansasii; experiment: Antimicrobial activity against Mycobacterium kansasii My 6509/96 after 21 days; format: functional; details: 504 h; outline: as §1
[11] = system: Candida albicans; experiment: Antifungal activity against Candida albicans ATCC 44859 after 24 hrs; format: functional; details: ATCC 44859, 24 h
Outline: (§2)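 Modified NCCLS M27-A broth microdilution with clinical isolates subcultured on Sabouraud dextrose agar. Suspensions diluted 1:50 in RPMI 1640 to give a final inoculum of 0.5–2.5×10³ CFU/mL for yeasts or 0.5–5×10⁴ CFU/mL for molds. The RPMI had L-glutamine, no bicarbonate, and 0.165 M MOPS to pH 7.0. Twofold dilutions from 250 to 0.49. Plates held at 35 °C, humid, without agitation. MIC is the lowest concentration giving ≥80% inhibition versus drug-free control, read at 24 and 48 h.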

[12] = system: Candida albicans; experiment: Antifungal activity against Candida albicans ATCC 44859 after 48 hrs; format: functional; details: ATCC 44859, 48 h; outline: as §2
[13] = system: Candida tropicalis; experiment: Antifungal activity against Candida tropicalis 156 after 24 hrs; format: functional; outline: as §2
[14] = system: Candida tropicalis; experiment: Antifungal activity against Candida tropicalis 156 after 48 hrs; format: functional; outline: as §2
[15] = system: Pichia kudriavzevii; experiment: Antifungal activity against Candida krusei E28 after 24 hrs; format: functional; outline: as §2
[16] = system: Pichia kudriavzevii; experiment: Antifungal activity against Candida krusei E28 after 48 hrs; format: functional; outline: as §2
[17] = system: Nakaseomyces glabratus; experiment: Antifungal activity against Candida glabrata 20/I after 24 hrs; format: functional; outline: as §2
[18] = system: Nakaseomyces glabratus; experiment: Antifungal activity against Candida glabrata 20/I after 48 hrs; format: functional; outline: as §2
[19] = system: Trichosporon beigelii; experiment: Antifungal activity against Trichosporon beigelii 1188 after 24 hrs; format: functional; outline: as §2
[20] = system: Trichosporon beigelii; experiment: Antifungal activity against Trichosporon beigelii 1188 after 48 hrs; format: functional; outline: as §2
[21] = system: Aspergillus fumigatus; experiment: Antifungal activity against Aspergillus fumigatus 231 after 24 hrs; format: functional; outline: as §2
[22] = system: Aspergillus fumigatus; experiment: Antifungal activity against Aspergillus fumigatus 231 after 48 hrs; format: functional; outline: as §2
[23] = system: Lichtheimia corymbifera; experiment: Antifungal activity against Absidia corymbifera 272 after 24 hrs; format: functional; outline: as §2
[24] = system: Lichtheimia corymbifera; experiment: Antifungal activity against Absidia corymbifera 272 after 48 hrs; format: functional; outline: as §2
[25] = system: Trichophyton benhamiae; experiment: Antifungal activity against Trichophyton mentagrophytes 445 after 72 hrs; format: functional, Arthroderma benhamiae
Outline: (§3)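 Same modified M27-A microdilution with the mold inoculum of 0.5–5×10⁴ CFU/mL. Medium was RPMI 1640 with L-glutamine, no bicarbonate, and 0.165 M MOPS at pH 7.0. Twofold dilutions from 250 to 0.49. Incubated at 35 °C in a humid atmosphere.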

[26] = system: Trichophyton benhamiae; experiment: Antifungal activity against Trichophyton mentagrophytes 445 after 120 hrs; format: functional, Arthroderma benhamiae; outline: as §3
[27] = system: L929; experiment: Antiproliferative activity against mouse L929 cells after 72 hrs; format: functional; details: L929, 72 h
Outline: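 About 10,000 adherent cells per well in RPMI 1640 with 10% heat-inactivated FBS and penicillin/streptomycin, without HEPES. Exposed to 10 concentrations for 72 h at 37 °C in humidified 5% CO₂. Monolayers fixed with glutaraldehyde, stained 15 min with 0.05% methylene blue, and eluted with 0.33 N HCl; OD read at 630 nm. GI50 derived from dose–response curves relative to control.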

[28] = system: K562; experiment: Antiproliferative activity against human K562 cells after 72 hrs; format: functional; details: K562, 72 h
Outline: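 About 10,000 suspension cells per well in RPMI 1640 with 10% heat-inactivated FBS and penicillin/streptomycin, without HEPES. Exposed to 10 concentrations for 72 h at 37 °C in humidified 5% CO₂. Wells diluted 1:50 in CASYTON and counted electronically, each result the mean of three successive counts. GI50 is where the concentration–response curve crosses 50% of control cell count.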

[29] = system: HeLa; experiment: Cytotoxicity against human HeLa cells after 72 hrs; format: functional; details: for CC50: Homo sapiens, HeLa, 72 h
Outline: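 About 10,000 cells per well in RPMI 1640 were preincubated 48 h without compound. The 10 test concentrations were then applied onto the monolayers and incubated 72 h at 37 °C in humidified 5% CO₂. Monolayers fixed with glutaraldehyde, stained with 0.05% methylene blue, and eluted with 0.33 N HCl; optical density measured at 630 nm.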

[30] = system: Staphylococcus aureus; experiment: Antibacterial activity against Staphylococcus aureus SG 511 after 24 hrs by micro-broth dilution method; format: functional; details: SG 511, 24 h
Outline: (§4)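 Microbroth dilution per NCCLS guidelines. Bacteria grown overnight at 37 °C in Mueller–Hinton broth. Compound solution serially diluted twofold in MHB, then wells inoculated to a final 5×10⁵ CFU/mL. Incubated 24 h at 37 °C. MIC (µg/mL) read on an automatic plate reader as the lowest dilution allowing no visible growth.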

[31] = system: Staphylococcus aureus; experiment: Antibacterial activity against methicillin-resistant Staphylococcus aureus 994/93 after 24 hrs by micro-broth dilution method; format: functional
Outline: (§5)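 Broth microdilution per NCCLS in Mueller–Hinton broth. Overnight cultures grown at 37 °C. Compound serially diluted twofold, then wells inoculated to a final 5×10⁵ CFU/mL. Plates held at 37 °C for 24 h. MIC (µg/mL) read on an automatic plate reader as the lowest dilution with no visible growth.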

[32] = system: Staphylococcus aureus; experiment: Antibacterial activity against methicillin-resistant Staphylococcus aureus 134/94 after 24 hrs by microbroth dilution method; format: functional; outline: as §5
[33] = system: Micrococcus luteus; experiment: Antibacterial activity against Micrococcus luteus ATCC 10240 after 24 hrs by microbroth dilution method; format: functional; details: ATCC 10240, 24 h; outline: as §4
[34] = system: Enterococcus faecalis; experiment: Antibacterial activity against Enterococcus faecalis 1528 after 24 hrs by micro-broth dilution method; format: functional; outline: as §4
[35] = system: Mycolicibacterium smegmatis; experiment: Antimicrobial activity against Mycobacterium smegmatis SG 987 after 24 hrs by micro-broth dilution method; format: functional; outline: as §4
[36] = system: Mycolicibacterium aurum; experiment: Antimicrobial activity against Mycobacterium aurum SB 66 after 24 hrs by micro-broth dilution method; format: functional; outline: as §4
[37] = system: Mycolicibacterium vaccae; experiment: Antimicrobial activity against Mycobacterium vaccae 10670 after 24 hrs by micro-broth dilution method; format: functional; outline: as §4
[38] = system: Mycolicibacterium fortuitum; experiment: Antimicrobial activity against Mycobacterium fortuitum Borstel after 24 hrs by microbroth dilution method; format: functional; outline: as §4

| Compound | MIC [1] | MIC [2] | MIC [3] | MIC [4] | MIC [5] | MIC [6] | MIC [7] | MIC [8] | MIC [9] | MIC [10] | GI50 [27] | GI50 [28] | CC10 [29] | CC50 [29] | MIC [30] | MIC [31] | MIC [33] | MIC [34] | MIC [35] | MIC [36] | also measured |
| --- | --- | --- | --- | --- | --- | --- | --- | --- | --- | --- | --- | --- | --- | --- | --- | --- | --- | --- | --- | --- | --- |
| Clc1ccc(-n2nnnc2SCc2ccccc2)cc1Cl | 16 µM (≈ 5.4 µg/mL) | 32 µM (≈ 10.8 µg/mL) | 62.5 µM (≈ 21.1 µg/mL) | 125 µM (≈ 42.2 µg/mL) | 8 µM (≈ 2.7 µg/mL) | 16 µM (≈ 5.4 µg/mL) | 32 µM (≈ 10.8 µg/mL) | 16 µM (≈ 5.4 µg/mL) | 32 µM (≈ 10.8 µg/mL) | 62.5 µM (≈ 21.1 µg/mL) | 19.1 µg/mL (≈ 56.6 µM) | > 50 µg/mL | 9.9 µg/mL (≈ 29.4 µM) | 48.6 µg/mL (≈ 144 µM) |  |  |  |  |  |  | MIC [11]: > 250 µM; MIC [12]: > 250 µM; MIC [13]: > 250 µM; MIC [14]: > 250 µM; MIC [15]: > 250 µM; MIC [16]: > 250 µM; MIC [17]: > 250 µM; MIC [18]: > 250 µM; MIC [19]: > 250 µM; MIC [20]: > 250 µM; MIC [21]: 250 µM (≈ 84.3 µg/mL); MIC [22]: > 250 µM; MIC [23]: > 250 µM; MIC [24]: > 250 µM; MIC [25]: 125 µM (≈ 42.2 µg/mL); MIC [26]: 125 µM (≈ 42.2 µg/mL) |
| Cc1ccc(CSc2ccncc2)cc1 | 62.5 µM (≈ 13.5 µg/mL) | 62.5 µM (≈ 13.5 µg/mL) | 62.5 µM (≈ 13.5 µg/mL) | 125 µM (≈ 26.9 µg/mL) | 32 µM (≈ 6.89 µg/mL) | 62.5 µM (≈ 13.5 µg/mL) | 125 µM (≈ 26.9 µg/mL) | 32 µM (≈ 6.89 µg/mL) | 62.5 µM (≈ 13.5 µg/mL) | 125 µM (≈ 26.9 µg/mL) | 24.3 µg/mL (≈ 113 µM) | 37.5 µg/mL (≈ 174 µM) | 13.3 µg/mL (≈ 61.8 µM) | 21.4 µg/mL (≈ 99.4 µM) | 50 µg/mL (≈ 232 µM) | 100 µg/mL (≈ 464 µM) | 100 µg/mL (≈ 464 µM) | 100 µg/mL (≈ 464 µM) | 50 µg/mL (≈ 232 µM) | 25 µg/mL (≈ 116 µM) | MIC [32]: 100 µg/mL (≈ 464 µM); MIC [37]: 25 µg/mL (≈ 116 µM); MIC [38]: 12.5 µg/mL (≈ 58.1 µM) |
| O=C(O)c1cn(C2CC2)c2cc(N3CCNCC3)c(F)cc2c1=O [CIPROFLOXACIN] |  |  |  |  |  |  |  |  |  |  |  |  |  |  | 0.2 µg/mL (≈ 0.604 µM) | > 100 µg/mL | 12.5 µg/mL (≈ 37.7 µM) | 0.8 µg/mL (≈ 2.41 µM) | 0.78 µg/mL (≈ 2.35 µM) | 0.1 µg/mL (≈ 0.302 µM) | MIC [37]: 0.78 µg/mL (≈ 2.35 µM); MIC [38]: 0.4 µg/mL (≈ 1.21 µM) |
